pIC50: −log10 of the molar value. Activity calls are given as the source filed them. No cut-off for these calls is given here.
Legend:
[1] = test system: MDA-MB-231; test: Cell cycle arrest in human MDA-MB-231 cells assessed as accumulation at S phase at 1 uM after 24 hrs using propidium iodide staining by flow cytometry (reference value: 28.59 %); format: functional
[2] = test system: MDA-MB-231; test: Cell cycle arrest in human MDA-MB-231 cells assessed as accumulation at G1 phase at 1 uM after 24 hrs using propidium iodide staining by flow cytometry (reference value: 52.67 %); format: functional
[3] = test system: MDA-MB-231; test: Cell cycle arrest in human MDA-MB-231 cells assessed as apoptosis at 1 uM after 24 hrs using propidium iodide staining by flow cytometry (reference value: 0.10 %); format: functional
[4] = test system: MCF7; test: Induction of apoptosis in human MCF7 cells assessed as DNA fragmentation after 24 hrs by ELISA; format: functional, cell-based
Outline: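 MCF-7 cells were treated with compound, with 4-OHT alongside. DNA fragmentation was quantified after 24 h and expressed relative to a positive control set at 100%. Data are mean ± SEM of three independent experiments.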

[5] = test system: MCF7; test: Induction of apoptosis in human MCF7 cells assessed as early apoptotic cells at 5 uM after 24 hrs using annexin V/PI staining by flow cytometry (reference value: 3.19 %); format: functional
[6] = test system: MCF7; test: Induction of apoptosis in human MCF7 cells assessed as late apoptotic cells at 3 uM after 24 hrs using annexin V/PI staining by flow cytometry (reference value: 6.46 %); format: functional
Outline: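 MCF-7 cells were exposed to vehicle or the indicated compound concentrations for 24 h. Phosphatidylserine exposure was then measured by flow cytometry after staining with FITC-labelled Annexin V and propidium iodide. Apoptotic cell fractions were read from dot plots relative to vehicle.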

[7] = test system: MCF7; test: Antiproliferative activity against human MCF7 cells after 72 hrs by MTT assay; format: functional, cell-based; conditions: MCF7, 72 h
Outline: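 MCF-7 (ER+ve) and MDA-MB-231 (ER-ve) breast cancer cells were exposed to compound or vehicle. Viability was read by MTT and expressed as % cell death versus vehicle, with 4-hydroxytamoxifen as positive control. IC50 came from three independent experiments, each in triplicate.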

[8] = Cytotoxicity against rat primary calvarial osteoblasts after 24 hrs by MTT assay; format: cell-based; conditions: calvarial osteoblast
Outline: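 Vero, HEK-293 and primary rat calvarial osteoblasts were given vehicle or a range of concentrations for 24 h. Cell death was expressed as % relative to vehicle.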

[9] = test system: MCF7; test: Cytotoxicity against human MCF7 cells assessed as reduction in membrane integrity at IC50 by LDH release assay; format: functional, cell-based
Outline: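 Membrane integrity was assessed in MCF-7 cells exposed to a range of compound concentrations, by measuring LDH released into the culture medium.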

[10] = test system: HEK293; test: Cytotoxicity against HEK293 cells after 24 hrs by MTT assay; format: cell-based; conditions: Homo sapiens, HEK293, 72 h; in the assay text read “after 72 hrs” for “after 24 hrs”
[11] = test system: Mus musculus; test: Toxicity in human MCF7 cells xenografted athymic nude mouse assessed as change in body weight at 16 mg/kg/day, po for 21 days measured up to 21 days relative to vehicle-treated control; format: organism-based; set-up: route oral; conditions: in vivo, 504 h
[12] = test system: MCF7; test: Induction of apoptosis in human MCF7 cells assessed as reduction in cell viability at 5 uM after 24 hrs by MTT assay in presence of LEHD-FMK; format: functional, cell-based
[13] = test system: MCF7; test: Induction of apoptosis in human MCF7 cells assessed as reduction in cell viability at 5 uM after 24 hrs by MTT assay in presence of zIEDT-FMK; format: functional, cell-based
[14] = test system: MCF7; test: Induction of apoptosis in human MCF7 cells assessed as increase in Bax/Bcl2 ratio at 5 uM after 6 to 24 hrs by immunoblotting method; format: functional, cell-based
[15] = test system: MCF7; test: Induction of apoptosis in human MCF7 cells assessed as caspase-9 cleavage at 5 uM after 6 hrs by immunoblotting method; format: functional, cell-based
[16] = test system: MCF7; test: Induction of apoptosis in human MCF7 cells assessed as caspase-8 cleavage at 5 uM after 6 hrs by immunoblotting method; format: functional, cell-based
[17] = test system: MCF7; test: Cell cycle arrest in human MCF7 cells assessed as increase in p21 protein level at 5 uM after 12 to 24 hrs by immunoblotting method; format: functional, cell-based
[18] = test system: MCF7; test: Cell cycle arrest in human MCF7 cells assessed as decrease in E2F mRNA level at 1 to 5 uM after 12 hrs by QRT-PCR method; format: functional, cell-based
[19] = test system: MCF7; test: Cell cycle arrest in human MCF7 cells assessed as increase in p27 mRNA level at 1 to 5 uM after 12 hrs by QRT-PCR method; format: functional, cell-based
[20] = test system: MCF7; test: Cell cycle arrest in human MCF7 cells assessed as accumulation at G2 phase at 5 uM after 24 hrs using propidium iodide staining by flow cytometry (reference value: 7.46 %); format: functional
[21] = test system: MCF7; test: Cell cycle arrest in human MCF7 cells assessed as accumulation at G1 phase at 5 uM after 24 hrs using propidium iodide staining by flow cytometry (reference value: 67.73 %); format: functional
[22] = test system: MCF7; test: Cell cycle arrest in human MCF7 cells assessed as accumulation at S phase at 3 uM after 24 hrs using propidium iodide staining by flow cytometry (reference value: 24.81 %); format: functional
[23] = test system: MCF7; test: Cell cycle arrest in human MCF7 cells assessed as accumulation at S phase at 1 uM after 24 hrs using propidium iodide staining by flow cytometry (reference value: 24.81 %); format: functional
[24] = test system: MDA-MB-231; test: Cell cycle arrest in human MDA-MB-231 cells assessed as accumulation at S phase at 5 uM after 24 hrs using propidium iodide staining by flow cytometry (reference value: 28.59 %); format: functional
[25] = test system: MDA-MB-231; test: Cell cycle arrest in human MDA-MB-231 cells assessed as apoptosis at 5 uM after 24 hrs using propidium iodide staining by flow cytometry (reference value: 0.10 %); format: functional
[26] = test system: MDA-MB-231; test: Cell cycle arrest in human MDA-MB-231 cells assessed as accumulation at G1 phase at 3 uM after 24 hrs using propidium iodide staining by flow cytometry (reference value: 52.67 %); format: functional

**Q.** Which results are given for `Cc1ccc(S(=O)(=O)N2Cc3ccccc3OC[C@@H]2Cc2ccc(OCCN3CCCCCC3)cc2)cc1.Cl`?
**A.** Activity [1]: 24.81%; Activity [2]: 67.73%; Activity [3]: 0.6%; Activity [4]: Dose-dependent effect; Activity [5]: 42.51%; Activity [6]: 25.59%; pIC50 [7]: 5.74; Activity [8]: Non-toxic; Activity [9]: inactive; pIC50 [10]: 4.52; Activity [11]: Non-toxic; Activity [12]: inactive; Activity [13]: Active; Activity [14]: Active; Activity [15]: Active; Activity [16]: Active; Activity [17]: Active; Activity [18]: Active; Activity [19]: Active; Activity [20]: 6.44%; Activity [21]: 86.22%; Activity [22]: 6.18%; Activity [23]: 18.93%; Activity [24]: 17.71%; Activity [25]: 1.47%; Activity [26]: 73.31%
